Bioassay records from PubChem BioAssay.
The list is not random: actives were taken first. Their share in the collection is about 1.6%.
TLR9-MyD88 inh – blocks human TLR9 binding to MyD88 | Q9NR96+Q99836 | CHO BLA complementation TLR9-MyD88, CCF4 FRET ratio | inhibition, % at 4.98 µM | 0.21% of 340,000 active;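 active = inhibition above the mean over all tested compounds plus 3 SD, cut at about 21% in these data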
TLR4-MyD88 BLA – blocks binding of human TLR4 to MyD88. 0.18% of 200,000 active. HeLa CL3-4 TLR4/MyD88 BLA complementation, FRET ratio. O00206+Q99836. inhibition, % at 8.4 µM. AID 861; in the data active = inhibition above about 25%
Target sequence (O00206 whole entry, looked up): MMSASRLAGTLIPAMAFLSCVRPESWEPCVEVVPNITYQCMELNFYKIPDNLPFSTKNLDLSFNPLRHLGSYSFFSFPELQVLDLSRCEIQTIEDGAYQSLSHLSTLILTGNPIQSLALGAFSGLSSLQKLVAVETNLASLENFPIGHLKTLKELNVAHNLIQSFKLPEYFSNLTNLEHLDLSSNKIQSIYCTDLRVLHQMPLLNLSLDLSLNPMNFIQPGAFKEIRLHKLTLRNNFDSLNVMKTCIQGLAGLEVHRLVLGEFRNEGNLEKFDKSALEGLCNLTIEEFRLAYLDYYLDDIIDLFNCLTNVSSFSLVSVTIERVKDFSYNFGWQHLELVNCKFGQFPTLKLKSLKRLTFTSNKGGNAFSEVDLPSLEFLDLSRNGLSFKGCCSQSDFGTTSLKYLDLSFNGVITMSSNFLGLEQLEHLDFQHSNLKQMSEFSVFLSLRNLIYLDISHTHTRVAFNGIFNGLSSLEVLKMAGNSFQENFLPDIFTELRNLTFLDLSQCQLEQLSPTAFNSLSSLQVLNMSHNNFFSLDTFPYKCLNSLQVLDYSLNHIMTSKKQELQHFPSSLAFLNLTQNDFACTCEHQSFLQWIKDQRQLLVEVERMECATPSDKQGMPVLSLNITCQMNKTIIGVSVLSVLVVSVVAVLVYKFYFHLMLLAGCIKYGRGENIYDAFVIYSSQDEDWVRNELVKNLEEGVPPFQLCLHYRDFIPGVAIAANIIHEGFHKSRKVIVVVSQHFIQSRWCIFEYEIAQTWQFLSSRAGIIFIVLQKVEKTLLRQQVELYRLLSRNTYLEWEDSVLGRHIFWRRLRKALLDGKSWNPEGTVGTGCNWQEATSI
Target sequence (Q99836 whole entry, looked up): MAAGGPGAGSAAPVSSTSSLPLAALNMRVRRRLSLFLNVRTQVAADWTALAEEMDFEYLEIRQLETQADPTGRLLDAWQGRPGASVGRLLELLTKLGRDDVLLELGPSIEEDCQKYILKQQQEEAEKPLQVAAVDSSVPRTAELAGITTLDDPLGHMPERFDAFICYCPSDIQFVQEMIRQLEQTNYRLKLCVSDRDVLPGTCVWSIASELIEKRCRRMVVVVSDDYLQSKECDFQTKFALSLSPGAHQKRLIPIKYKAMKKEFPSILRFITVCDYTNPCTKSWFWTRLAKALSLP
ABHD5 PLIN5 PPI – blocks binding of human ABHD5 to perilipin-5; Split G. princeps luciferase complementation, luminescence, 4 h; inhibition, % at 4 µM; 0.78% of 360,000 active; AID 602281;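 active = inhibition above the mean inhibition across every tested compound plus 3 SD, cut at about 22% in these data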
Dynein transport – dynein cargo transport inhibition | 3617.4 mouse cells, GR-EGFP nuclear translocation imaging; test concentration mostly 20 µM; stimulated with dexamethasone, 1 µM; active compounds read low | z-score, hits read low | 0.47% of 220,000 active | AID 1381;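 active = plate z-score of nuclear minus cytoplasmic receptor signal below a set negative limit, without overly bright fluorescence or cell loss, cut at about -3.5 in these data, passing the limit was not always enough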;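 note: z-score of nuclear minus cytoplasmic ring GR-EGFP intensity difference per well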
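Also added – dexamethasone, 1.0 µM final · Buffer or medium – tet-free, stripped-serum medium · Schedule – induction 48 h, compound 1 h, agonist 30 min · Detection – formaldehyde fixation, Hoechst nuclear stain, 10x automated fluorescence imaging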
B2AR ag – agonists of human beta-2 adrenergic receptor inducing internalization | P07550 | Am2.2-beta2AR cells, FAP receptor internalization, flow cytometry | response, % (no concentration beside the values) | 0.43% of 340,000 active | AID 504454;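 active = response above a set limit, near 3 SD of response in nonfluorescent compounds, cut at about 42% in these data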
NOD2-RIPK2 inh – NOD2-RIPK2 protein interaction inhibition. CHO BLA complementation NOD2-RIPK2, CCF4 ratio. inhibition, % at 4.98 µM. 0.38% of 360,000 active. AID 624267; in the data active = inhibition above about 21%
ABHD5-PLIN5 conf – ABHD5-PLIN5 interaction inhibition, confirmed. AID 651612. biochemical ABHD5-PLIN5 interaction, luminescence. inhibition, % at 4 µM. shares compounds with ABHD5 PLIN5 PPI. 67% of 2,200 active; in the data active = inhibition above about 23%
HNF4 counter – HNF4 split-luciferase signal hit, counter-screen; inhibition, % at 4 µM; HNF4 dimerization, luminescence, biochemical; shares compounds with ABHD5 PLIN5 PPI; 77% of 2,200 active;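 active = mean inhibition across replicate wells exceeding the computed hit threshold, cut at about 13% in these data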;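 note: light from luciferase halves that rejoin when HNF4 fusion proteins dimerize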
NOD2-RIPK2 conf – NOD2-RIPK2 interaction inhibition confirmed; shares compounds with NOD2-RIPK2 inh; CHO cells, NOD2-RIPK2 BLA complementation, CCF4 FRET; inhibition, % at 4.98 µM; 70% of 1,200 active; AID 624370;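 active = mean inhibition across replicates above a set limit taken from the earlier primary screen, cut at about 21% in these data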
NOD2 BLA counter – counter-screen for NOD2-RIPK2 interaction inhibitors: BLA reporter | shares compounds with NOD2-RIPK2 inh | CHO BLA reporter, CCF4 FRET ratio, counterscreen | inhibition, % at 4.98 µM | 57% of 1,200 active | AID 624371;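 active = mean inhibition above the low-control mean inhibition plus three low-control SD, cut at about 11% in these data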
A number is an active result; - = inactive; . = no result shown.

SMILES	TLR9-MyD88 inh	TLR4-MyD88 BLA	ABHD5 PLIN5 PPI	Dynein transport	B2AR ag	NOD2-RIPK2 inh	ABHD5-PLIN5 conf	HNF4 counter	others
COc1ccc(NC(=O)C(c2ccc(OC)cc2)n2c(=O)c(-c3ccco3)nc3ccccc32)cc1 (configuration not stated)	.	.	42	.	.	-	39	-
COc1cccc(/C=C/c2[nH]c(=O)[nH]c(=O)c2[N+](=O)[O-])c1O	-	.	32.4	.	-	-	78.1	79.8
O=C(NCc1ccccc1)c1nc(S(=O)(=O)Cc2ccccc2)ncc1Cl	-	.	51	.	-	53	89	105	NOD2-RIPK2 conf=54;NOD2 BLA counter=14
CCCCn1nnnc1C(c1cc2ccccc2o1)N(C)Cc1ccc(Cl)cc1 (configuration not stated)	.	.	-	.	.	-	.	.
COc1ccc(CNC(=O)c2nc(S(=O)(=O)Cc3ccccc3)ncc2Cl)cc1	-	.	41	.	-	62	89	103	NOD2-RIPK2 conf=63;NOD2 BLA counter=15
Cc1ccc2nc(-c3ccco3)c(Cc3cccc(F)c3)n2c1	.	.	56	.	.	-	-	20
COc1ccc(-c2cc3ccc(OCC(N)=O)cc3oc2=O)cc1OC	-	.	-	.	-	-	.	.
CC(C)c1ccc(C2CC(=O)c3cnc(N4CCc5ccccc5C4)nc3C2)cc1 (configuration not stated)	-	-	-	-	-	-	.	.
NC(=O)NN=C1CCC(OCc2ccccc2)CC1CC(=O)O (configuration not stated)	.	.	-	.	.	-	.	.
CCOC(=O)N1CCN(c2cc(=O)n(-c3ccc(OC)cc3)c(=O)[nH]2)CC1	-	-	-	-	-	-	.	.
C=CCn1c(SCC(=O)NC2CCCC2)nc2scc(-c3ccco3)c2c1=O	-	-	43	-	-	-	36	86
CC1(C(=O)NCc2ccc(C(F)(F)F)cc2)CCN1Cc1ccc(-c2ccccc2)o1 (configuration not stated)	.	.	31	.	.	-	-	25
CC[N+]1(C)CCC(O)(/C=C/c2ccccc2)C(C(=O)/C=C/c2ccccc2)C1 (configuration not stated)	-	.	45	.	-	-	93	109
Clc1ccc(-c2nc3ccc(Br)cn3c2Cc2ccsc2)cc1	.	.	-	.	.	-	.	.
CCOC(=O)c1c(CN2CCN(C)CC2)n(-c2ccccc2)c2cc(Br)c(O)cc12	-	.	-	-	-	-	.	.
CCOc1ccc(S(=O)(=O)Nc2ccc3c(c2)OCO3)cc1	-	.	-	.	-	-	.	.
CCOC(=O)COc1ccc(Br)cc1/C=C/c1[nH]c(=O)[nH]c(=O)c1[N+](=O)[O-]	-	-	65	-	-	-	76	85
Cc1ccsc1CN(C)CC(=O)NCC(=O)Nc1ccc(F)c(F)c1F	-	.	-	.	-	-	.	.
Cc1ccc(C)c(CC(=O)N2CCCCC2c2cc(C(=O)Nc3ccc(F)c(Cl)c3)no2)c1 (configuration not stated)	.	.	-	.	.	-	.	.
CCOC(=O)Cc1csc(NC(=O)NC2(C(F)(F)F)Oc3ccccc3O2)n1	-	-	26	-	-	-	62	91
C#CCOCCOCCOCCNc1nc(N2CCOCC2)nc(N2CCN(C(=O)CCCCCCCCCCNC(=O)[C@@H](CCC(=O)O)n3cc(CCCCCN)nn3)CC2)n1	-	.	-	.	-	-	.	.
O=C(COc1ccccc1Cl)Nc1ccc(N2CCCC2)cc1	-	.	26	.	-	-	45	-
O=C(O)c1cccc(-c2ccc3c(c2)OCO3)c1	-	.	88.3	.	-	-	-	-
O=C(Nc1cccc(-c2cccc(Cl)c2)c1)C1CCN(Cc2ccc(CO)o2)CC1	-	.	27.0	.	-	-	-	-
